The text below walks through data of PubChem BioAssay AID493091 (Sanford-Burnham Center for Chemical Genomics, 2011).

About 3,000 (0.88%) of roughly 340,000 compounds were called active. For the sample, actives were picked, then their nearest neighbours and some compounds at random. Unmarked numbers belong to inactive results.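 The calls were made as follows: active = inhibition above about 50% at 20 µM (limit read from the data); inactive = the rest.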

In the test the target is Carboxy-terminal domain RNA polymerase II polypeptide A small phosphatase 1 (Homo sapiens) (UniProt Q9GZU7). Put plainly: Scp-1 phosphatase inhibitors, primary screen, biochemical, colorimetric, uHTS (AID 493091).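 Also: plate controls were DMSO wells with enzyme for no effect and wells lacking enzyme for full effect.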 To be noted: Recombinant Scp1, phosphopeptide, malachite green phosphate absorbance; at 20 µM; active compounds read high. An outline of the steps: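 Material: truncated SCP-1 phosphatase (76-261aa) / Buffer or medium: 50 mM Tris acetate pH 5.5, 0.005% Tween-20, 10 mM MgCl2 / Compound dosing: one concentration, 20 µM, with 1.0% DMSO / Incubation: 45 min room-temperature reaction, 5 min colour, 30 min stabiliser / Detection: colorimetric free-phosphate detection, absorbance 630 nm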
Sequence of Carboxy-terminal domain RNA polymerase II polypeptide A small phosphatase 1 (Homo sapiens) (Q9GZU7 76-261 limits assumed): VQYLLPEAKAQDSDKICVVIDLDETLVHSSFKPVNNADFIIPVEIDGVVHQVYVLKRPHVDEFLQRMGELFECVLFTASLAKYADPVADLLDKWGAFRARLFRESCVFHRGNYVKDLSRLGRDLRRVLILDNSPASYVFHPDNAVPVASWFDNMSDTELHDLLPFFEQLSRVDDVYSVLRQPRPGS
With `O=C(Cn1cnc2ccccc2c1=O)Nc1cccc(S(=O)(=O)N2CCCCC2)c1`, the inhibition is -7.43%. In the case of `CCOC(=O)c1sc(NC(=O)CSc2nc(C)cc(C(F)(F)F)n2)c(C#N)c1C` it was -3.8%; in that of `O=C(OCC(=O)N1CCN(C(=O)c2ccco2)CC1)c1ccc(Cl)c(Cl)c1`, -3.89%; in that of `CCCCCN(C(=O)CCC(=O)OCC(=O)NC1CCC(C)CC1)c1c(N)n(CCCC)c(=O)[nH]c1=O` (stereo unspecified), 3.11%.

On to `COc1ccc(OCc2cc(C(=O)NCC3(C)COC3)no2)c(Cl)c1`, for which the inhibition is -1.65%. The figure for `CCCc1nc(-c2cc3cc(C)ccc3[nH]c2=O)no1` is 65.2% (active). For `Cc1cc(/C=C2\SC(=Nc3ccc(N4CCOCC4)cc3)N(C)C2=O)c(C)n1-c1cccnc1`, the inhibition was -4.38%.

Turning to `COc1ccc(/C(O)=C2/C(=O)C(=O)N(CC3CCCO3)C2c2ccc(OC)c(OC)c2)cc1` (stereo unspecified), the inhibition is -4.81%. Regarding `Cc1cc(=O)oc2c1c(C)nn2-c1ccc(Cl)cc1`, the inhibition is -6.94%. Consider `O=C(NCCC1=CCCCC1)c1ccc(-n2cncn2)cc1`, for which the inhibition is 0.7%.

`Cc1c(NC(=O)C(C)OC(=O)c2c3c(nc4ccccc24)CCC(C)C3)c(=O)n(-c2ccccc2)n1C` (stereo unspecified): the inhibition was -2.49%. On to `COc1cccc(CNC(=O)CN(C)S(=O)(=O)c2ccc3c(c2)c(=O)n(C)c(=O)n3C)c1`, for which the inhibition is -11.9%. The figure for `Cc1[nH]c2ccccc2c1/C=N/NC(=O)CNC(=O)c1ccc2c(c1)OCO2` is -5.09%; for `CC(=O)Nc1ccc(OCC(O)CN2CCN(c3ccccc3Cl)CC2)cc1` (stereo unspecified) it is 0.19%; for `CCn1c(=S)sc2c(=O)n(CC(=O)Nc3cccc(Br)c3)c(C)nc21` it is -11%. Consider `COc1ccc2[nH]c(=S)cc(C)c2c1`, for which the inhibition was -4.32%.

Take `Cc1cc(C)nc(SCc2cn3c(C)cc(C)nc3n2)n1`: the inhibition is -3.52%. In the case of `C=CC1=C(C(=O)O)N2C(=O)[C@@H](NC(=O)/C(=N/OCC(=O)O)c3csc(N)n3)[C@H]2SC1` it was 65.5% (active). In the case of `O=C(Nc1ccc(-c2ccc3nncn3n2)cc1)C1CCCCC1` it was -12.9%; in that of `Cc1ccc(CN2CCN(c3ccccc3Cl)CC2)o1`, 51% (active); in that of `O=C(CN1CCN(c2ccc(Cl)cc2)CC1)NCc1cccs1`, 3.78%. In the case of `COc1ccc2[nH]c(C(=O)N3CCN(C)CC3)c(C)c2c1` it was -4.55%; in that of `COc1cc(/C=C/c2ccc(/C=C/c3cc(OC)c(OC)c(OC)c3)cc2)cc(OC)c1OC`, 4.65%; in that of `CCCCNC(=O)CCn1nc(-c2ccc(Cl)cc2)ccc1=O`, 6.19%.

Turning to `Cc1ccc(S(=O)(=O)Nc2nc(C)cc(-n3nc(C)cc3C)n2)cc1`, the inhibition is 84.1% (active). The figure for `CC(C)CCN1CCN=C1N(C)C` is 0.8%; for `CN(C(=O)CSc1nnc(-c2c[nH]c3ccccc23)o1)C1CCS(=O)(=O)C1` (stereo unspecified) it is -5.57%; for `CC(C)(C)OC(=O)NCCCCCNC(=O)c1[nH]cnc1C(=O)Nc1nccs1` it is -11.3%.

As to `COc1ccccc1CNC(=O)c1ccc(CS(=O)(=O)c2ccccc2)o1`, the inhibition was -4.06%. The figure for `Cc1ccc(OCC(=O)NCCCNC(=O)c2cccnc2)cc1C` is 3.67%; for `O=C(N/N=C/c1ccc(Cl)c(Cl)c1)c1ccc2nc[nH]c2c1` it is 2.5%; for `CCC(C)NC(=O)/C=C/c1ccc(S(=O)(=O)NCc2ccco2)cc1` (stereo unspecified) it is 6.25%. For `CC1CC(C)CN(C/C=C/c2ccccc2[N+](=O)[O-])C1` (stereo unspecified), the inhibition was -6.48%. Take `N#Cc1c(N2CCCCC2)nc(N)c2c(N)nc(SCC(=O)O)cc12`: the inhibition is 65.9% (active). The figure for `CC1C(=O)NC(=O)C1c1ccccc1` (stereo unspecified) is -3.27%. On to `COc1ccc(OCC(=O)NNC(=O)c2ccc(-c3ccccc3)cc2)cc1`, for which the inhibition was 69.9% (active). In the case of `Cc1ccc(CNC(=O)C(=O)c2cn(CC(=O)N3CCCC3)c3ccccc23)cc1` it was -10.2%.

Regarding `Cc1cc(C)nc(NS(=O)(=O)c2ccc(N3C(=O)C4CCCCC4C3=O)cc2)n1` (stereo unspecified), the inhibition is -3.6%. The figure for `CNS(=O)(=O)c1cccc(C(=O)OCC(=O)N2c3ccccc3NC(=O)C2(C)C)c1` is 51% (active). The figure for `C[N+](C)(C)CCNC(=O)c1cc[n+](Cc2ccccc2)c(/C=N/O)c1` is 99.5% (active). In the case of `Cn1nc(C(C)(C)C)c([N+](=O)[O-])c1C(N)=O` it was -0.65%; in that of `CC1C(=O)N2CCCc3cc(S(=O)(=O)NCc4ccc(F)cc4)cc1c32` (stereo unspecified), -5.8%. For `Cc1cccc(NC(=O)CSc2nc3c(c(=O)[nH]2)CCC3)c1C`, the inhibition was -1.16%.

Consider `COCCNC(=S)N1CCN(C)CC1`, for which the inhibition was -7.43%. Turning to `ON=C1/C(=N\O)CC2(C/C1=N/O)OCCO2`, the inhibition is 58% (active). In the case of `Cc1ccnc(NS(=O)(=O)c2ccc(NC(=O)c3oc4ccccc4c3C)cc2)n1` it was -7.13%; in that of `Cc1cccc(N2CCN(Cc3nc(C4CC4)no3)CC2)n1`, -8.45%; in that of `O=C1CC2(CCN(C(=O)COc3ccc(F)cc3)CC2)Oc2ccccc21`, 1.25%. Regarding `COCCN(C(=S)Nc1cccc(Cl)c1C)C(C)c1ccco1` (stereo unspecified), the inhibition was -5.75%.

As for `Cc1ccc(C)c(-c2nnc(NC(=O)CS(=O)(=O)c3ccccc3)o2)c1`, the inhibition was -3.82%.

As to `O=C(CCNC(=O)c1ccccc1Cl)NCc1ccco1`, the inhibition was 18.8%.

On to `CC(=O)Nc1ccccc1Sc1ccc2c3c(cccc13)C(=O)N(c1ccc(C)cc1)C2=O`, for which the inhibition is 53.1% (active). In the case of `Cc1cc2occ(CC(=O)NNC(=O)c3ccccc3F)c2cc1C` it was -10.5%. The figure for `COc1ccc(S(=O)(=O)N2CCN(CC(=O)N3CCOCC3)CC2)cc1OC` is -0.04%. The figure for `Cc1ccc(S(=O)(=O)NCC(C)NS(C)(=O)=O)cc1` (stereo unspecified) is -4.62%; for `COc1ccc(S(=O)(=O)N(C)C[C@@H]2Oc3ccc(NC(=O)Nc4c(C)noc4C)cc3C(=O)N([C@H](C)CO)C[C@@H]2C)cc1` it is 21.7%; for `COc1ccc(NC2CCCN(C(=O)c3ccncc3)C2)cc1` (stereo unspecified) it is 3.08%.

As to `COc1ccc(-c2ccc(CCC(=O)O)n2-c2ccc(O)cc2)cc1`, the inhibition was -8.68%. `CC(C)NC(=O)NC(=O)COC(=O)c1ccc(NC(=O)CC#N)cc1`: the inhibition was -2.24%. As to `Cc1ccc(-c2nc(CS(=O)CC(=O)N3CCN(c4ncccn4)CC3)c(C)o2)cc1` (stereo unspecified), the inhibition is 13.2%. The figure for `COC(=O)c1cc(OC)c(OC)cc1NC(=O)C1CCCO1` (stereo unspecified) is -6.55%; for `O=C(COC(=O)c1ccc(O)cc1)Nc1nccs1` it is -1.45%; for `Nn1cnnc1N/N=C/c1cc([N+](=O)[O-])c(Cl)cc1Cl` it is 71.5% (active). The figure for `COc1ccc(/C=C/CN2CCCC(C(=O)c3cc(F)ccc3F)C2)cc1` (stereo unspecified) is -4.6%. The figure for `CS(=O)(=O)NCc1ccc(C(=O)NCc2ccccc2)cc1` is -6.79%; for `CCn1c(=O)n(CC)c2cc(N3CCCC3)c(NC(=O)c3ccccc3Br)cc21` it is -2.26%. `O=C(NCCN1C(=O)S/C(=C\c2cccnc2)C1=O)c1cccc(OC(F)F)c1`: the inhibition is -7.82%. Take `COCCCn1c(Cc2csc(Nc3cccc(Cl)c3)n2)nnc1SCC(=O)OC1CCCCC1`: the inhibition was 58.9% (active). For the molecule `CCOC(=O)CCCCCC(=O)Nc1ccc2c(c1)CC(=O)N([C@@H](C)CO)C[C@H](C)[C@@H](CN(C)Cc1ccccc1)O2`, the inhibition is -4.43%. For the molecule `Cc1ccccc1NC(=O)CSC(=O)c1ccccc1`, the inhibition was -4.57%. In the case of `CCS(=O)(=O)N1CCCC(C(=O)NCCCN(C)Cc2ccccc2)C1` (stereo unspecified) it was -3.41%; in that of `COc1c(Br)cc2c(C)c(C(=O)N3CCOCC3)oc2c1Br`, -4.18%; in that of `O=S(=O)(Nc1ccccc1Cl)c1cccc2nsnc12`, 67% (active).

With `COc1ccc(OCC(=O)NNC(=O)C2CCC2)cc1`, the inhibition was 0.44%. With `COC(=O)c1ccc(OC(=O)c2nn(C)cc2Cl)c(OC)c1`, the inhibition was 1.35%.

Regarding `COc1cc(/C=C2/C(=O)NN(c3cccc(Cl)c3)C2=O)cc(Br)c1O`, the inhibition was 2.98%.

As to `Cc1ccc(Cc2nnc(SCC(=O)Nc3ccc(C)cc3C)[nH]c2=O)cc1`, the inhibition was 53.8% (active).

`CCNC(=O)COc1cc(C)c(Br)c(C)c1`: the inhibition was -2.07%. The figure for `COc1cc(C2C3=C(CCCC3=O)OC3=C2C(=O)CCC3)ccc1OCC(=O)Nc1ccccc1` is 4.63%. The figure for `COc1cccc(NC(=O)CN(C)C(=O)/C=C/c2cn(-c3ccccc3)nc2-c2cccs2)c1` is -11.8%; for `O=C(/C=C/c1cccc([N+](=O)[O-])c1)NCCSCc1ccco1` it is -5.27%; for `C=CCC(Nc1ccccc1)c1cccc(OC)c1OC` (stereo unspecified) it is 0.9%.

Turning to `O=C(COC(=O)CSc1ccccc1)Nc1ccc(F)cc1F`, the inhibition was -2.71%. In the case of `N/C(=N\OC(=O)N1c2ccccc2Sc2ccccc21)c1ccc(Br)cc1` it was 69% (active); in that of `CC(C)C(O)C1CCN(Cc2nc(Cc3ccccc3Cl)no2)CC1` (stereo unspecified), -2.82%; in that of `O=C(CNC(=O)c1ccc(Br)o1)Nc1ccccc1`, -5.1%. On to `O=C(CCc1n[nH]c(=O)[nH]c1=O)N/N=C/c1ccc(Br)o1`, for which the inhibition was 2.94%. The figure for `CCOc1ccc(-c2nnn(CC(=O)N3CCN(c4ccc(OC)cc4)CC3)n2)cc1OCC` is -1.29%; for `Cc1cccc2sc(N(CCCN(C)C)C(=O)CCS(=O)(=O)c3ccccc3)nc12` it is 5.73%.

For the molecule `O=C(Nc1cccc(F)c1)[C@@H]1CCCN1`, the inhibition was 67.8% (active).

Turning to `COc1cc2c(cc1OC)C1C(=O)c3cc(OS(C)(=O)=O)c(OC)cc3C1N(C)C2=O` (stereo unspecified), the inhibition was 7.12%.
